Measured values: ChEMBL document CHEMBL3244050, “Synthesis and biological activity of beta-endorphin and analogues. Additional evidence for multiple opiate receptors” (J Med Chem, 1978)

Legend:
[1] = biological target: T1, Opioid receptor (Rattus norvegicus) (UniProt P33533+P34975+P33535); assay: Displacement of [3H]naloxone from opioid receptor in rat brain after 30 mins; assay type: tissue-based
Procedure, shortened: (§1)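 Rat brain homogenate (2-mL aliquots, ca. 1 mg wet weight) incubated with […] [3H]naloxone (25 Ci/mmol) for 30 min at 25 °C, with test peptides at three to five concentrations. Each concentration run as three separate sets of duplicates. ID50 taken from log-probit plots. The relative value is expressed against natural sheep beta-endorphin.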

[2] = biological target: T1, Opioid receptor (Rattus norvegicus); assay: Modulation of opioid receptor in rat vas deferens assessed as inhibition of electrically evoked contractions; assay type: tissue-based
Procedure, shortened: (§2)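 Rat vas deferens, electrically stimulated; depression of contractions recorded over five increasing concentrations. Each concentration is the mean from six different tissues. ID50 derived from log-probit plots. The relative value and ratio are expressed against natural sheep beta-endorphin.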

Cavia porcellus [3] = organism: Cavia porcellus; assay: Modulation of opioid receptor in guinea pig ileum assessed as inhibition of electrically evoked contractions relative to natural sheep beta-endorphin; assay type: tissue-based; parameters: scale not given: the % may be the effect or the level left
Procedure, shortened: (§3)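 Guinea pig ileum, electrically stimulated; depression of contractions measured. Each tissue received increasing concentrations of only one compound, to avoid tachyphylaxis seen with repeat doses given 30 min apart. ID50 taken from log-probit plots of five increasing concentrations, each the mean from six tissues. The relative value is expressed against natural sheep beta-endorphin.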

Cavia porcellus [4] = organism: Cavia porcellus; assay: Modulation of opioid receptor in guinea pig ileum assessed as inhibition of electrically evoked contractions; assay type: tissue-based; procedure, shortened: as §3
[5] = biological target: T1, Opioid receptor (Rattus norvegicus); assay: Modulation of opioid receptor in rat vas deferens assessed as inhibition of electrically evoked contractions relative to natural sheep beta-endorphin; assay type: tissue-based; parameters: scale not given: the % may be the effect or the level left; procedure, shortened: as §2
[6] = biological target: T1, Opioid receptor (Rattus norvegicus); assay: Displacement of [3H]naloxone from opioid receptor in rat brain after 30 mins relative to natural sheep beta-endorphin; assay type: tissue-based; procedure, shortened: as §1
[7] = Retardation factor of the compound using 1-butanol-pyridine-acetic acid-water at ratio of 6.0:6.0:1.2:4.8 as solvent system by thin layer chromatography; assay type: physicochemical; details: buffer
[8] = Retardation factor of the compound using 1-butanol-pyridine-0.6 M ammonium acetate in 0.1% aqueous acetic acid at ratio of 5:3:11 (v/v) as solvent system by partition chromatography; assay type: physicochemical; details: buffer
[9] = Retardation factor of the compound using 1-butanol-acetic acid-water at ratio of 4:3:3 as solvent system by thin layer chromatography; assay type: physicochemical; details: buffer
[10] = Retardation factor of the compound measured at 400 V for 4 hrs by paper electrophoresis; assay type: physicochemical

Row | ID50 [1] | ID50 [2] | Activity [5] | Activity [6] | Compound | Activity (Cavia porcellus [3]) | ID50 (Cavia porcellus [4]) | Rf [7] | Rf [8] | Rf [9] | Rf [10]
1 | 10 nM | 130 nM | 100% | 100% | BETA-ENDORPHIN [listing 1 of 2 here] | 100% | 27 nM | – | – | – | –
2 | – | – | – | – | BETA-ENDORPHIN [listing 2 of 2 here] | – | – | 0.45 | 0.2 | 0.077 | 0.47
3 | – | – | – | – | CC[C@H](C)[C@H](NC(=O)[C@H](C)NC(=O)[C@H](CC(N)=O)NC(=O)[C@H](CCCCN)NC(=O)[C@H](Cc1ccccc1)NC(=O)[C@H](CC(C)C)NC(=O)[C@@H](NC(=O)[C@@H](NC(=O)[C@H](CC(C)C)NC(=O)[C@@H]1CCCN1C(=O)[C@@H](NC(=O)[C@H](CCC(N)=O)NC(=O)[C@H](CO)NC(=O)[C@H](CCCCN)NC(=O)[C@H](CCC(=O)O)NC(=O)[C@H](CO)NC(=O)[C@@H](NC(=O)[C@H](CC[S+](C)[O-])NC(=O)[C@H](Cc1ccccc1)N(C)C(=O)CNC(=O)[C@@H](C)NC(=O)[C@@H](N)Cc1ccc(O)cc1)[C@@H](C)O)[C@@H](C)O)C(C)C)[C@@H](C)O)C(=O)N[C@H](C(=O)N[C@@H](CCCCN)C(=O)N[C@@H](CC(N)=O)C(=O)N[C@@H](C)C(=O)N[C@@H](Cc1ccc(O)cc1)C(=O)N[C@@H](CCCCN)C(=O)N[C@@H](CCCCN)C(=O)NCC(=O)N[C@@H](CCC(=O)O)C(=O)O)[C@@H](C)CC (some centres undefined) | – | – | 0.42 | 0.21 | 0.061 | 0.47
